From ChEMBL document CHEMBL1148700, “Synthesis and identification of [1,2,4]thiadiazole derivatives as a new series of potent and orally active dual agonists of peroxisome proliferator-activated receptors alpha and delta” (J Med Chem, 2007)
pEC50: −log10 of the molar value. Values joined by “and” are separate entries in the source; they are usually repeats but may differ in a detail not shown here. Identical values can stand only once. Active and inactive are the calls of the source. The calls are words filed in the database; no cut-off is given here.

How the values were obtained:
[1] = molecular target: T1, Peroxisome proliferator-activated receptor delta (Homo sapiens, UniProt Q03181); experiment: Agonist activity at PPARdelta expressed in HEK293 cells by measuring Gal4 luciferase reporter activity; format: functional, cell-based
T1 sequence (Q03181 whole entry): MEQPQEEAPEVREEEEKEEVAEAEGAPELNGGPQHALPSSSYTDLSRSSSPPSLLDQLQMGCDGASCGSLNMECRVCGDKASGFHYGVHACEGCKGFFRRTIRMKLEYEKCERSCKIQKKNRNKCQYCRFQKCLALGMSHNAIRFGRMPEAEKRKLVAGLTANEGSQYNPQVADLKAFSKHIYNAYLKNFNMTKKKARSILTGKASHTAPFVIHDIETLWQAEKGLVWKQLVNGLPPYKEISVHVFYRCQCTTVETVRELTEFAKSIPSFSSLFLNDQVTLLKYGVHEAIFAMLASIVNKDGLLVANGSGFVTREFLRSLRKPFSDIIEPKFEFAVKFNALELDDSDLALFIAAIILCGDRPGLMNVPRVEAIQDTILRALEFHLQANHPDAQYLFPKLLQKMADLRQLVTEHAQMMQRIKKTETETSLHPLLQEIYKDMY

[2] = molecular target: T2, Peroxisome proliferator-activated receptor alpha (Homo sapiens) (UniProt Q07869); experiment: Agonist activity at PPARalpha expressed in HEK293 cells by measuring Gal4 luciferase reporter activity relative to (S)-2- {2-[1-Ethyl-3-(4-trifluoromethoxyphenyl)ureido] indan-5-ylsulfanyl}-2- methylpropionic acid; format: functional, cell-based
T2 sequence (whole entry): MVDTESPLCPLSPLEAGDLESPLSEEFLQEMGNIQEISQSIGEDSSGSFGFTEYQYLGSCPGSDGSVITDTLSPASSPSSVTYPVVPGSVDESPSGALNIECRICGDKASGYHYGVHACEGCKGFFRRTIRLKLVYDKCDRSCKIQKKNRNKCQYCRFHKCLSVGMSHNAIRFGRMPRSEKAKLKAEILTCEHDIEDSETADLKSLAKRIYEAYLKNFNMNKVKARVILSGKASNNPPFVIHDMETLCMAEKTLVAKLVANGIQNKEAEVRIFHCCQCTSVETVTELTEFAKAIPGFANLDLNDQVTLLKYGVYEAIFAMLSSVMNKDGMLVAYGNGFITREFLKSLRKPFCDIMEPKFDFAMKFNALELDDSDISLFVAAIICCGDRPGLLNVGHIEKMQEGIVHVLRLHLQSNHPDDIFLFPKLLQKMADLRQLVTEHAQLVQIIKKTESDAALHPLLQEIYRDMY
Method in brief: (§1)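 HEK293 cells grown in DMEM/F-12 with 10% FBS and glutamine, cotransfected with a PPARα ligand-binding domain-Gal4 chimera and a Gal4-luciferase reporter. Next day switched to 5% charcoal-treated FBS medium, replated after 6 h at 50 000 cells/well, and cultured overnight. Compound or vehicle (0.1% DMSO) added for 24 h at 37 °C. Luciferase read by Steady-Glo; percent efficacy given relative to a reference PPARα agonist.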

[3] = molecular target: T3, Peroxisome proliferator-activated receptor gamma (Homo sapiens, UniProt P37231); experiment: Agonist activity at PPARgamma expressed in HEK293 cells by measuring Gal4 luciferase reporter activity; format: functional, cell-based
T3 sequence (P37231 whole entry): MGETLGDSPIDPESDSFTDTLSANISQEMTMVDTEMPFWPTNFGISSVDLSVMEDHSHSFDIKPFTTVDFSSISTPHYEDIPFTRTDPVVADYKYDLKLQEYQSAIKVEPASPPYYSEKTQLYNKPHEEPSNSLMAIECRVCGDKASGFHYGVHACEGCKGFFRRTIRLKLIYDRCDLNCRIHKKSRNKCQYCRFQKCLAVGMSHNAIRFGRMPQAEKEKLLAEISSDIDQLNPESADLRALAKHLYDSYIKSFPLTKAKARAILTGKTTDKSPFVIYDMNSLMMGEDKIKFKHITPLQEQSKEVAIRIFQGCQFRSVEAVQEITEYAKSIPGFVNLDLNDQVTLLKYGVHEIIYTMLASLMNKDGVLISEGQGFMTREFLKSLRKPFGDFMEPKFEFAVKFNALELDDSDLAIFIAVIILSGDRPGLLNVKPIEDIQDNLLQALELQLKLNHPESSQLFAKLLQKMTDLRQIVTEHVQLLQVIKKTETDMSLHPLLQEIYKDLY

[4] = Tmax in rat at 3 mg/kg, po; format: ADME, organism-based; parameters: dose 3 mg/kg, route oral; details: in vivo
Method in brief: (§2)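 Heparinized orbital-sinus blood was collected; plasma was precipitated with acetonitrile plus internal standard and quantified by LC-MS-MS using calibration standards prepared in plasma.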

[5] = Cmax in rat at 3 mg/kg, po; format: ADME, organism-based; parameters: dose 3 mg/kg, route oral; details: in vivo; method in brief: as §2
[6] = molecular target: T4, Bile acid receptor (Homo sapiens) (UniProt Q96RI1); experiment: Effect on FXR
T4 sequence (whole entry): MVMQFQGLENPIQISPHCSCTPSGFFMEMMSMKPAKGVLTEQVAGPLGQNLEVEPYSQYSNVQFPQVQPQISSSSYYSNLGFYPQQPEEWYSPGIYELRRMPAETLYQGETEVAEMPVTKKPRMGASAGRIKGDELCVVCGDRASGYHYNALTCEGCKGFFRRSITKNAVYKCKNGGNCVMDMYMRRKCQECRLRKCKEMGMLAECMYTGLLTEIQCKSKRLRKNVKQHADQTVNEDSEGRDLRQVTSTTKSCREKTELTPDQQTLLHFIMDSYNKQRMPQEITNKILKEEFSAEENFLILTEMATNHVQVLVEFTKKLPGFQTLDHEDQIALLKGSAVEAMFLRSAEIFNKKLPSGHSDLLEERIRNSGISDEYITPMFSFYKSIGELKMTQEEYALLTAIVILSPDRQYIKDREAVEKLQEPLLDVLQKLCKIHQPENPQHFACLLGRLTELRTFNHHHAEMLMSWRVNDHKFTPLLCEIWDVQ

Mus musculus [7] = experiment: Effect on lipid homeostasis in human apoA1 transgenic mouse assessed as decrease in free fatty acid levels at 3 mg/kg, po after 7 days; format: functional; parameters: scale not given: the % may be the effect or the level left
Method in brief: (§3)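 Male human apoA1 transgenic mice were given 3 mg/kg orally as a 0.5% methylcellulose suspension for 7 days. Serum HDL-C, triglyceride and free fatty acids were sampled under fed conditions and measured on a COBAS Mira Plus analyzer. n = 8/group; one-way ANOVA with Dunnett's test vs vehicle control.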

Rattus norvegicus [8] = experiment: Decrease in serum LDL-C levels in hypercholesterolemic Sprague-Dawley rat at 0.1 to 3 mg/kg/day, po after 8 days; format: functional, organism-based
Method in brief: (§4)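 Male Sprague-Dawley rats (275-325 g) were fed a high-cholesterol atherogenic diet for 6 days before and throughout treatment; lean controls got normal chow plus vehicle. Drug in 0.5% Methocel was given orally at 10 mL/kg once daily for 8 days. On day 9, retro-orbital blood was taken under CO2/O2 anesthesia and serum lipids measured on a COBAS analyzer. n = 8/group; one-way ANOVA with Dunnett's test.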

[9] = Clearance in rat at 3 mg/kg; format: ADME, organism-based; parameters: dose 3 mg/kg; details: in vivo
Method in brief: (§5)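 Rats given 3 mg/kg; IV formulation was a solution in 10% w/v Solutol in 5% dextrose in water (D5W). Blood was drawn by orbital sinus puncture into heparinized tubes. Plasma was protein-precipitated with acetonitrile containing internal standard, centrifuged at 5000g for 3 min and analysed by LC-MS-MS against plasma calibration standards.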

[10] = molecular target: Liver X receptor (Homo sapiens) (UniProt Q13133+P55055); experiment: Effect on LXR; format: protein assay
[11] = molecular target: Retinoic acid receptor (Homo sapiens) (UniProt P13631+P10826+P10276); experiment: Effect on RAR; format: protein assay
Rattus norvegicus [12] = experiment: Increase in serum HDL-C levels in hypercholesterolemic Sprague-Dawley rat at 0.1 to 3 mg/kg/day, po after 8 days; format: functional, organism-based; method in brief: as §4
[13] = Half life in rat at 3 mg/kg; format: ADME, organism-based; parameters: dose 3 mg/kg; details: in vivo; method in brief: as §5
Mus musculus [14] = experiment: Effect on lipid homeostasis in human apoA1 transgenic mouse assessed as increase in HDL-C levels at 3 mg/kg, po after 7 days; format: functional; method in brief: as §3
Mus musculus [15] = experiment: Effect on lipid homeostasis in C57BL/6J Lepob mouse assessed as decrease in serum triglyceride levels at 1 mg/kg, po after 11 days; format: functional; parameters: scale not given: the % may be the effect or the level left
Method in brief: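 Seven-week-old female ob/ob (C57BL/6J-Lepob) mice were dosed orally with a 0.5% methylcellulose suspension for 11 days. Serum TG, glucose and FFA were taken under fed conditions and measured on a COBAS Mira Plus analyzer, and liver was weighed. Mean ± SEM, n = 8; one-way ANOVA with Dunnett's test vs vehicle.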

[16] = Bioavailability in rat at 3 mg/kg, po; format: ADME, organism-based; details: in vivo; method in brief: as §2
[17] = AUC in rat at 3 mg/kg; format: ADME, organism-based; parameters: dose 3 mg/kg; details: plasma
[18] = molecular target: Retinoid X receptor (Homo sapiens) (UniProt P28702+P48443+P19793); experiment: Effect on RXR; format: protein assay
Mus musculus [19] = experiment: Effect on lipid homeostasis in human apoA1 transgenic mouse assessed as decrease in triglyceride level at 3 mg/kg, po after 7 days; format: functional; parameters: scale not given: the % may be the effect or the level left; method in brief: as §3
[20] = molecular target: T5, Peroxisome proliferator-activated receptor alpha (Mus musculus, UniProt P23204); experiment: Efficacy on PPARalpha in mouse by HD assay
T5 sequence (P23204 whole entry): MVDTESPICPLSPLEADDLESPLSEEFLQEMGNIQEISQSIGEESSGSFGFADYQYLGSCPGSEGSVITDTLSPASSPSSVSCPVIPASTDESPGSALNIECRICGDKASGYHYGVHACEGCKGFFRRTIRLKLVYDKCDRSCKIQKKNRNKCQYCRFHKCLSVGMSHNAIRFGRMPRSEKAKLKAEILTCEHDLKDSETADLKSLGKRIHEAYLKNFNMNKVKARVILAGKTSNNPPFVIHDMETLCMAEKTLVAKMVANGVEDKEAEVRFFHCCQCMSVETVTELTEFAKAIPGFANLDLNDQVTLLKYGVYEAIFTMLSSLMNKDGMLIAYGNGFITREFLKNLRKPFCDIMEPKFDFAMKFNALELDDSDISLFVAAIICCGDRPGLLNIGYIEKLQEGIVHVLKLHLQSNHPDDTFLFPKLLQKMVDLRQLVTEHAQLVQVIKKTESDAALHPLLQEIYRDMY

Homo sapiens = organism: Homo sapiens; experiment: Selectivity for PPARdelta over PPARalpha
[21] = molecular target: T6, Peroxisome proliferator-activated receptor alpha (Homo sapiens, UniProt Q07869); experiment: Agonist activity at PPARalpha expressed in HEK293 cells by measuring Gal4 luciferase reporter activity; format: functional, cell-based; method in brief: as §1
T6 sequence (Q07869 whole entry): T2 sequence (whole entry)

Retinoid X receptor (Homo sapiens), sequence (P19793 whole entry, looked up): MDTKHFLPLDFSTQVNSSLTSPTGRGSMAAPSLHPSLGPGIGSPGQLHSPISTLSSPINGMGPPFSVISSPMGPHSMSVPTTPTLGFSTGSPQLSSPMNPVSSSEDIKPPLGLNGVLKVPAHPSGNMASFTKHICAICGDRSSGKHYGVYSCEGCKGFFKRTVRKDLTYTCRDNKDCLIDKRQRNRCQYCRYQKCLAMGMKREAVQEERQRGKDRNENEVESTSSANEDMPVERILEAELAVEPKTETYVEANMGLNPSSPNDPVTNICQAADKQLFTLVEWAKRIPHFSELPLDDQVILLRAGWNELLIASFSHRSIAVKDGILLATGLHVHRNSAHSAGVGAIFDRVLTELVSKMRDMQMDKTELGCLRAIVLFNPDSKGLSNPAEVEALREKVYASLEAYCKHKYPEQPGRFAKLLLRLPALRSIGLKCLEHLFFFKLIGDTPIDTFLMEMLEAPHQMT
Retinoid X receptor (Homo sapiens), sequence (P28702 whole entry, looked up): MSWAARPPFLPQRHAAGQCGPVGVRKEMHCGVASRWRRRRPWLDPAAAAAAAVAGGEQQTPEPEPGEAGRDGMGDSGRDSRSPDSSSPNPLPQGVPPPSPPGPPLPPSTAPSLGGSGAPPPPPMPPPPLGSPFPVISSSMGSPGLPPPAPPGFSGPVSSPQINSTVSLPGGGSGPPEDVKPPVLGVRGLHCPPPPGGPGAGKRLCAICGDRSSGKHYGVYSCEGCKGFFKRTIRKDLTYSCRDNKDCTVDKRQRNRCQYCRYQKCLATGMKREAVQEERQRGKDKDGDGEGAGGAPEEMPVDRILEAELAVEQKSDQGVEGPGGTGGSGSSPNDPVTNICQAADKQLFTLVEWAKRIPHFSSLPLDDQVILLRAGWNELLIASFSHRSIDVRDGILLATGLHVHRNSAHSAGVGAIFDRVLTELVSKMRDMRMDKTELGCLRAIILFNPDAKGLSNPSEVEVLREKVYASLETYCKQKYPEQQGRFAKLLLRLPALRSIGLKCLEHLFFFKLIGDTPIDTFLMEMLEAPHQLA
Retinoid X receptor (Homo sapiens), sequence (P48443 whole entry, looked up): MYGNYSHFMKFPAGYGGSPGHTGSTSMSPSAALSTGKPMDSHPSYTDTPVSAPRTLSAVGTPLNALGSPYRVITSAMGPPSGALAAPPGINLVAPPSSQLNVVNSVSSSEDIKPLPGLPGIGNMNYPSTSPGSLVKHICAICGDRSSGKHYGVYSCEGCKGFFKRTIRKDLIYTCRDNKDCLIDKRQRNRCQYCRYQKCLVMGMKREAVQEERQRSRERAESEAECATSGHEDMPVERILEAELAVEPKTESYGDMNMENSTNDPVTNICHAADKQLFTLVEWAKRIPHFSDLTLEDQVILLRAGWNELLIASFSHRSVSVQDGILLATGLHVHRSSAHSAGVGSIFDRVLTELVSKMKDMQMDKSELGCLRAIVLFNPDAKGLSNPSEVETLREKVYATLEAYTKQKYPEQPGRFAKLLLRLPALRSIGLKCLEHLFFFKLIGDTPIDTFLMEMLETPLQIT
Retinoic acid receptor (Homo sapiens), sequence (P10276 whole entry, looked up): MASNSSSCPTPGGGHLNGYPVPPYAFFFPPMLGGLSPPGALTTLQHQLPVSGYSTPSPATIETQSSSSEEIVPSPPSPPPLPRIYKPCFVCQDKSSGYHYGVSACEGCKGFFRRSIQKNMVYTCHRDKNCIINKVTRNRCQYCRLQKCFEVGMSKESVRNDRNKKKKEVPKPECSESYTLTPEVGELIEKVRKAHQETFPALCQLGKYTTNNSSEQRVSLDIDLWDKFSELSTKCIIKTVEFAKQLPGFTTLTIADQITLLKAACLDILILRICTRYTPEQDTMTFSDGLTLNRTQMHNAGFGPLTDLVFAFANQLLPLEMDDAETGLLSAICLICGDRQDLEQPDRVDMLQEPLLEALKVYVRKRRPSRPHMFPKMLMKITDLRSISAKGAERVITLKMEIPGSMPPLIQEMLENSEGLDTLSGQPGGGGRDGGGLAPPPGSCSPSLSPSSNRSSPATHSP
Retinoic acid receptor (Homo sapiens), sequence (P10826 whole entry, looked up): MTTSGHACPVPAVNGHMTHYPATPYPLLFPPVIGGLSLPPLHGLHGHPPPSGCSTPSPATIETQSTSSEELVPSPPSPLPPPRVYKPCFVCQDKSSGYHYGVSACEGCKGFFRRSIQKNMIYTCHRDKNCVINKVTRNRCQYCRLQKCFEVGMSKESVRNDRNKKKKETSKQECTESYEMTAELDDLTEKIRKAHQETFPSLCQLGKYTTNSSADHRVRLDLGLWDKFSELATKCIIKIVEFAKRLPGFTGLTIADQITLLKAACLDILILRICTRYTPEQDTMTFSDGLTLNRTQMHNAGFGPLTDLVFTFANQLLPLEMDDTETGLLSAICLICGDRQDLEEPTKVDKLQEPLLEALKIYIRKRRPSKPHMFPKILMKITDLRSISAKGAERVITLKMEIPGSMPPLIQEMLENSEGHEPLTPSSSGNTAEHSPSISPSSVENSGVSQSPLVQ
Retinoic acid receptor (Homo sapiens), sequence (P13631 whole entry, looked up): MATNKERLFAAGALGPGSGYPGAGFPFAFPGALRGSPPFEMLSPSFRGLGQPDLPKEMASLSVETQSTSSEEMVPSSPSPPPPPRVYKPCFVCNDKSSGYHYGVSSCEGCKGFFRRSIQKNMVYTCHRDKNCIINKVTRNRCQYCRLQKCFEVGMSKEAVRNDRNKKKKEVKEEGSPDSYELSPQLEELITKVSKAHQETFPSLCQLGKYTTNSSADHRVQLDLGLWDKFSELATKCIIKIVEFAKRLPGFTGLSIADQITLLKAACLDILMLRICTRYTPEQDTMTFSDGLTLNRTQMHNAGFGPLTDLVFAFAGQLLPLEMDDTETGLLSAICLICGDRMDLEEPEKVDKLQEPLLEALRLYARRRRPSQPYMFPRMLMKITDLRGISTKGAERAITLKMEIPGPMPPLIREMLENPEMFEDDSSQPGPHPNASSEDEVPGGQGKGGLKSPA

With `Cc1cc(OCc2nc(-c3ccc(OC(F)(F)F)cc3)ns2)ccc1OC(C)(C)C(=O)O` the pEC50 [1] was 7.92 and the Activity [2] was 80%.

Work on `Cc1cc(OCc2nc(-c3ccc(C(F)(F)F)cc3)ns2)ccc1OC(C)(C)C(=O)O` yielded an Activity [2] of 71%.

In the case of `Cc1cc(SCc2nc(-c3ccc(OC(F)(F)F)cc3)ns2)ccc1OC(C)(C)C(=O)O`, the pEC50 [3] was < 5.52, the Tmax [4] was 0.8 h and the Cmax [5] was 6680 ng/mL. For the same compound, the Activity [6] was “inactive”, the Activity (Mus musculus [7]) was 31% and the Activity (Rattus norvegicus [8]) was “Active”. For the same compound, the clearance [9] was 2.2 mL/min/kg, the Activity [10] was “inactive” and the Activity [11] was “inactive”. The Activity (Rattus norvegicus [12]) was “Active”, the half-life [13] was 5.3 h and the Activity [2] was 44%. For the same compound, the Activity (Mus musculus [14]) was 74%, the Activity (Mus musculus [15]) was 80% and 98.9 mg/dl and the bioavailability [16] was 96%. For the same compound, the AUC [17] was 22000 ng·h/mL, the Activity [18] was “inactive” and the Activity (Mus musculus [19]) was 85%. For the same compound, the pEC50 [20] was 6.90.

With `Cc1cc(SCc2nc(-c3ccc(C(F)(F)F)cc3)ns2)ccc1OCC(=O)O` the pEC50 [3] was < 5.52, the Activity [2] was 42% and the Selectivity ratio (Homo sapiens) was 47.

In the case of `Cc1cc(SCc2nc(-c3ccc(Cl)cc3)ns2)ccc1OC(C)(C)C(=O)O`, the Activity [2] was 38%.

Work on `Cc1cc(SCc2nsc(-c3ccc(C(F)(F)F)cc3)n2)ccc1OC(C)(C)C(=O)O` yielded an Activity [2] of 38%.

`Cc1cc(SCc2nc(-c3ccc(C(F)(F)F)cc3)ns2)ccc1OC(C)(C)C(=O)O` showed a pEC50 [1] of 8.22, an Activity [2] of 51% and a pEC50 [21] of 7.10.

With `Cc1cc(SCc2nsc(-c3ccc(OC(F)(F)F)cc3)n2)ccc1OC(C)(C)C(=O)O` the pEC50 [3] was < 5.52 and the Activity [2] was 47%.

In the case of `Cc1cc(SCc2nc(-c3ccc(OC(F)(F)F)cc3)ns2)ccc1OC1(C(=O)O)CCCC1`, the Activity [2] was 31%.

For `Cc1cc(SCc2nc(-c3ccc(C(C)(C)C)cc3)ns2)ccc1OC(C)(C)C(=O)O`, the Activity [2] was 64%.
